Compound activity: PubChem, several laboratories
A selection: hits, their analogues and other compounds. The true share with any hit is near 1.7%.
IMP-1 inh – inhibitors of Pseudomonas aeruginosa IMP-1 metallo-beta-lactamase; purified IMP-1, nitrocefin hydrolysis, epi-absorbance fluorescence; inhibition, % at 5.6 µM; 0.45% of 290,000 active; AID 1556;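 active means inhibition above the mean plus 3 SD of all compounds in the same screening run, cut at about 4.5% in these data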;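 further: 0% = IMP-1 with DMSO and 100% = DMSO wells lacking enzyme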
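assay system = purified recombinant IMP-1 metallo-beta-lactamase enzyme | schedule = 15 min preincubation plus 25 min reaction at 25 °C | signal = Epi-absorbance fluorescence, 480 nm excitation, 530 nm emission | read-out basis = percent inhibition from optical density relative to buffer-blank wells | controls = IMP-1 with DMSO as 0%, enzyme-free DMSO as 100%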
procasp3 activ – activates human procaspase-3; P42574; recombinant procaspase-3 D3A, Ac-DEVD-pNA absorbance 405 nm; activation, % at 8.5 µM; 0.11% of 330,000 active; AID 463141;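 active means activation above the mean of all tested compounds plus 3 SD, cut at about 21% in these data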;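 further: 0% = DMSO alone and 100% = DMSO wells spiked with extra 5 µM PC-3 D3A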
Target sequence (P42574 whole entry D9A/D28A/D175A): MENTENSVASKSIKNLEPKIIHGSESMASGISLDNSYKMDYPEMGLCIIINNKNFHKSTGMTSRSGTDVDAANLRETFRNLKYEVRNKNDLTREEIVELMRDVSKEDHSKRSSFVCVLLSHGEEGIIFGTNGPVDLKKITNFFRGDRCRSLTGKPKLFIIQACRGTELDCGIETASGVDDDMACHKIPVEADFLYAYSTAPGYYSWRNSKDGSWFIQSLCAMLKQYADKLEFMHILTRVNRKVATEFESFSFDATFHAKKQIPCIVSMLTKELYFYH
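Evaluation: percent activation relative to control range; Material: Procaspase-3 D3A mutant, all three cleavage aspartates alanine; Compound: single dose, 8.5 µM nominal compound, 0.8% DMSO; Replication: one well per compound; Signal: absorbance at 405 nm, 0 and 120 min; Schedule: 1 h preincubation plus 2 h reaction at 25 °C.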
proCasp7 act – activates human procaspase-7, counter-screen for procaspase-3 activators | P55210 | recombinant procaspase-7, Ac-DEVD-pNA absorbance 405 nm; D23A/D198A/D206A triple mutant, cannot self-cleave; scale: DMSO 0, 5 µM enzyme 100 | activation, % at 8.5 µM | 0.093% of 330,000 active | AID 463210;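 active means percent activation above the screen-wide mean plus 3 SD, cut at about 25% in these data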
Target sequence (P55210 whole entry D23A/D198A/D206A): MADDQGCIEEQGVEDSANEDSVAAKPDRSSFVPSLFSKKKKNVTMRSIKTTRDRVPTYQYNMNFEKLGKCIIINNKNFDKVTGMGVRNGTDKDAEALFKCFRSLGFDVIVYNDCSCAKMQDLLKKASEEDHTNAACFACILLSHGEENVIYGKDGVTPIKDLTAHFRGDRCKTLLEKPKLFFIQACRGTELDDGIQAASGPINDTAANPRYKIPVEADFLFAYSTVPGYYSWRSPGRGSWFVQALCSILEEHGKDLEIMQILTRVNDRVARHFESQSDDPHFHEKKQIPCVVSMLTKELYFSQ
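signal = Epi-absorbance of released pNA at 405 nm, two timepoints | assay system = Uncleavable procaspase-7 mutant enzyme | reagent = Ac-DEVD-pNA substrate, 400 µM as added | times = 1 h enzyme–compound preincubation and 2 h substrate reaction, both 25 °C | benchmarks = low DMSO alone, high DMSO plus 5 µM PC-7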
PolyA inh – blocks polyadenylation in yeast reporter cells; S. cerevisiae SKY197-pL101 polyadenylation reporter, beta-gal luminescence; efflux-impaired pdr1/pdr3 knockout yeast; score 100 = 6 SD above DMSO; activity score, % at 12 µM; 0.02% of 300,000 active;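 active means lowest replicate activity score at least 50, where 100 means six control SD above control mean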;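 further: yeast exposed to compound for 9 h at 30 °C; higher score means more reporter readthrough which indicates perturbed polyadenylation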
VIM-2 inhibitor – blocks Pseudomonas aeruginosa VIM-2 metallo-beta-lactamase | inhibition, % at 5.6 µM | purified VIM-2, nitrocefin hydrolysis, epi-absorbance fluorescence | 0.89% of 290,000 active;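 active means inhibition above the mean of all tested compounds plus 3 SD, cutoff set per screening run, cut at about 7.5% in these data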;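 further: red hydrolysis product quenches plate fluorescence so inhibitors raise well fluorescence; 0% = enzyme with DMSO and 100% = DMSO without enzyme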
Neddyl block – inhibitors of human cullin neddylation | P61081+Q13564 | TR-FRET cullin neddylation, biochemical | calls only at 25 µM | 0.58% of 360,000 active; in the data active means inhibition above about 36%
Neddyl inh conf – cullin neddylation inhibition, confirmation; shares compounds with Neddyl block; TR-FRET cullin neddylation biochemical assay; calls only at 25 µM; 13% of 1,800 active; AID 652217; in the data active means inhibition above about 40%;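 further: neddylation substrate is the cullin 1 ring ligase complex with SKP2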
* = called active by the depositor; i = inactive; / = not tested or not shown; + = active, no number.

SMILES | IMP-1 inh | procasp3 activ | proCasp7 act | PolyA inh | VIM-2 inhibitor | Neddyl block | Neddyl inh conf
O=c1c(-c2cccnc2)nc2ccccc2n1C(c1ccccn1)c1nc2ccccc2[nH]1 (stereo unspecified) | / | / | / | / | / | + | i
COc1ccc(NC(=O)CN(C2CCCCC2)S(C)(=O)=O)cc1Cl | -1.1 | -6.9 | 0.6 | 6.1 | 1.7 | i | /
COc1cc2sc(-c3ccc(S(C)(=O)=O)cc3)c(C#CCO)c2cc1OC | / | 2.9 | 1.2 | / | / | + | +
CCOc1ccccc1OCCOc1ccccc1OC(C)C | -3.6 | -1.4 | 3.6 | 6.1 | -3.0 | i | /
CN(C(=O)COC(=O)c1ccc(-c2ccc(O)cc2)cc1)C1CCS(=O)(=O)C1 (stereo unspecified) | -2.5 | 2.4 | 5.8 | -5.3 | -2.1 | + | i
Cc1nc(C(=O)N/N=C/c2[nH]ncc2Br)cs1 | -0.6 | -1.2 | -2.1 | 11.3 | -2.4 | + | i
Cc1cc(=O)oc2cc(OCC(=O)NC3(C#N)CCCCC3)c(Cl)cc12 | / | / | / | / | / | + | i
Fc1ccc(NC(=S)Nc2ccc(Cl)cc2)cc1 | -2.5 | 0.7 | -0.7 | 9.1 | -2.0 | i | /
C=CC[C@@H](CC(=O)NCCO)C(=O)NC[C@H](OC(=O)[C@@H](CC=C)CC(=O)OC(C)(C)C)c1ccccc1 | / | 6.0 | 6.2 | / | / | i | /
Cc1cc(=O)oc2cc(OCc3nnc(-c4ccccc4Br)o3)ccc12 | 0.7 | 0.5 | 6.6 | / | 2.8 | + | i
CCOc1cc(/C=C(/C#N)c2nc3ccccc3[nH]2)ccc1OCc1ccc(C(=O)O)o1 | -2.0 | 2.6 | -2.0 | -19.5 | -1.7 | + | i
O=C(Nc1cc(Cl)cc(Cl)c1)c1coc(=O)c(Br)c1 | -3.8 | -1.1 | -3.0 | -6.0 | -2.3 | + | i
COc1cnc(-c2ccccn2)nc1Oc1c(C)cccc1C | -3.2 | 8.1 | 16.6 | -33.8 | 3.4 | i | /
O=C(COC(=O)CC1CCCC1)Nc1ccccc1[N+](=O)[O-] | / | 0.9 | 0.3 | / | / | i | /
CCOC(=O)c1sc(NC(=O)CCN2CCC(C)CC2)c(C(=O)OCC)c1C | -0.7 | 1.8 | 8.2 | -67.4 | 2.1 | i | /
Cc1cccc(-n2ncc3c(NCc4ccccn4)ncnc32)c1 | -4.3 | 4.2 | 9.6 | -7.1 | -2.9 | + | i
COc1ccc(/C=C2/SC(=S)N(CCC(=O)N3CCN(C)CC3)C2=O)cc1 | -0.8 | -12.0 | -22.6 | -0.9 | 3.6 | i | /
CN(C)c1ccc(/C=C/c2c([N+](=O)[O-])c(=O)n(C)c(=O)n2C)cc1 | -3.3 | / | / | -15.6 | -2.6 | + | i
CCN(CC(=O)Nc1ccc(NC(C)=O)cc1)C(=O)/C=C/c1cn(-c2ccccc2)nc1-c1ccc(F)cc1 | / | 7.6 | 2.9 | 16.3 | / | i | /
CC(C)C[C@@H](CO)N1CCN(Cc2cccc(C#N)c2)CCC1=O | -1.6 | 0.1 | 3.7 | -14.5 | -1.0 | i | /
Cc1cc(C)c2nc(N3CCN(C)CC3)c(C#N)cc2c1 | -1.0 | 0.7 | -0.5 | 6.2 | 2.2 | + | i
CN1CCCCc2c1nc1c(c2N)CCCC1 | -2.7 | 5.3 | 1.9 | 18.7 | -5.0 | + | i
Cc1cccc(OCC(=O)N/N=C/c2ccc(N(C)C)cc2)c1 | -3.2 | -3.2 | 6.0 | -0.9 | -3.1 | + | +
COc1ccc(C2C3=C(CC(C)(C)CC3=O)Nc3c2c(=O)[nH]c2nc(C)nn32)cc1 (stereo unspecified) | -1.4 | -3.4 | -3.2 | -3.7 | -0.7 | + | +
Cc1cc(Nc2ccccc2)c2c([N+](=O)[O-])ccc(C)c2n1 | -4.8 | 2.5 | 0.2 | -32.0 | 0.8 | i | /
SMILES | IMP-1 inh | procasp3 activ | proCasp7 act | PolyA inh | VIM-2 inhibitor | Neddyl block | Neddyl inh conf
COc1cccc(OC)c1-c1nnc(-c2cn(C)c3ccccc23)o1 | -3.1 | -3.1 | -6.8 | 4.8 | 0.2 | + | i
O=c1[nH]c(=O)n(Cc2ccccc2)c2c1CCC2 | 5.0* | 8.9 | -3.5 | 10.9 | 1.0 | i | /
Cc1cccc(C)c1NC(=O)C(c1ccncc1)n1c(=O)c(-c2ccccc2)nc2ccccc21 (stereo unspecified) | / | / | / | / | / | + | +
CCCCn1c(NCc2ccncc2)nc2ccccc21 | -2.6 | 1.0 | 6.7 | -3.8 | -2.9 | i | /
O=C(NC1CCCCC1)C(CCc1ccccc1)n1c(=O)c(-c2ccccc2)nc2ccccc21 (stereo unspecified) | / | / | / | / | / | i | /
Cc1ccc(-c2cc(C(=O)NCCCN3CCOCC3)c3ccccc3n2)cc1C | -2.7 | 3.7 | 0.4 | 7.9 | -1.6 | / | /
OCCCNC(=S)Nc1ccc(Nc2ccccc2)cc1 | -1.9 | -1.0 | -1.9 | -2.6 | -0.3 | i | /
COC(=O)c1ccccc1NC(=S)NC(=O)COc1ccccc1Cl | -5.4 | -1.8 | 2.8 | -25.5 | -4.1 | i | /
CCn1c(SC)nnc1-c1nn(-c2ccccc2)ccc1=O | 1.1 | 1.4 | 4.8 | -0.8 | 0.5 | i | /
CCc1nc(N2CCCC2C(=O)O)c2oc3ccccc3c2n1 (stereo unspecified) | -0.7 | 5.7 | 4.9 | 4.4 | -2.5 | i | /
COc1ccc2c(c1OC)C(=O)OC2CC(=O)c1ccc(O)cc1 (stereo unspecified) | -0.8 | 17.6 | 17.6 | 0.1 | 0.2 | i | /
O=C1Nc2ccccc2SC1=Cc1ccccc1 | / | / | / | / | / | i | /
O=C(CCN1C(=O)S/C(=C/c2ccccc2)C1=O)Nc1ccc(O)c(C(=O)O)c1 | -0.8 | -0.7 | 5.3 | -11.6 | 1.3 | + | i
COc1ccc(N2C(=O)C3C(c4ccc(C(=O)O)cc4)NC(Cc4ccccc4)(C(=O)O)C3C2=O)c([N+](=O)[O-])c1 (stereo unspecified) | -0.9 | 3.1 | 9.6 | 2.6 | -1.6 | i | /
COc1cc(NC(=O)c2ccc(Cl)cc2Cl)ccc1-c1cc2ccccc2oc1=O | -2.8 | 7.0 | -7.5 | -3.7 | -1.6 | i | /
Fc1ccccc1CSc1ncnc2c1ncn2C1CCCO1 (stereo unspecified) | / | / | / | / | / | i | /
COc1cc2oc(-c3ccc(O)cc3)cc(=O)c2c(OC)c1O | -1.0 | / | / | -4.7 | 6.7 | + | i
Cc1ccc(NC(=O)Cn2nnc(-c3ccccc3NC(=O)c3cccs3)n2)cc1 | -3.9 | -5.6 | 6.9 | -6.6 | -8.3 | i | /
CCN(C[C@H]1N[C@@](C)(C(=O)OC)[C@H]2C(=O)N(C)C(=O)[C@@H]12)S(=O)(=O)c1ccc(OC(F)(F)F)cc1 | / | -4.4 | 14.8 | / | / | i | /
Cc1nc2cc(F)ccc2n1C1CCN(C(=O)c2c(F)cccc2F)CC1 | -2.2 | -0.3 | 2.8 | 0.1 | -1.2 | + | i
O=c1[nH]c2cc3c(cc2cc1CN(CCO)S(=O)(=O)c1ccccc1)OCCO3 | -2.4 | 6.8 | 0.7 | -17.9 | 0.8 | + | /
